Four molecules from ChEMBL document CHEMBL1126036, “Quinolone antibacterial agents. Synthesis and structure-activity relationships of a series of amino acid prodrugs of racemic and chiral 7-(3-amino-1-pyrrolidinyl)quinolones. Highly soluble quinolone prodrugs with in vivo pseudomonas activity” (J Med Chem, 1992) can be followed below.

For data set [1], the system named is Streptococcus pyogenes. Description: In vitro antibacterial activity against gram positive Streptococcus pyogenes C-203. The format is functional.
Data set [2] concerns Mus musculus. The experiment in a line: In vivo potency against acute systemic infection in mouse caused by Escherichia coli vogel on subcutaneous injection. The format is functional. The following applies: sc, read-out: PD50. In short, it runs like this: (§1)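 Acute systemic mouse infection. A single subcutaneous dose was injected at the time of challenge. Potency is reported as the median protective dose (PD50, mg/kg), determined by earlier published methods.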

Data set [3] deals with Klebsiella pneumoniae. Description: In vitro antibacterial activity against gram negative Klebsiella pneumoniae. MGH-2. The format is functional.
Data set [4] deals with Mus musculus. Description: In vivo potency against acute systemic infection in mouse caused by Streptococcus pyogenes C-203 on oral administration by gavage. The format is functional. Conditions: read-out: PD50. In short, it runs like this:
(§2)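 Acute systemic mouse infection. A single oral dose was given by gavage at the time of challenge. Potency is reported as the median protective dose (PD50, mg/kg), determined by earlier published methods.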

Data set [5] is described as follows: Aqueous solubility. The format is physicochemical. Conditions: water (aqueous); read-out: S. Summed up: (§3)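 Solubility was measured either from HPLC peak areas at equilibrium or by a conventional weight-per-volume method. All solutions were held for 24 h before measurement.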
The subject of data set [6] is Staphylococcus aureus. Description: In vitro antibacterial activity against gram positive Staphylococcus aureus UC76. The data set is classed as functional.
For data set [7], the system named is Providencia rettgeri. Description: In vitro antibacterial activity against gram negative Providencia rettgeri M-1771. The data set is classed as functional.
Data set [8] has as its system Enterobacter cloacae. Description: In vitro antibacterial activity against gram negative Enterobacter cloacae MA 2646. The data set is classed as functional.
The test system of data set [9] is Mus musculus. The experiment in a line: In vivo potency against acute systemic infection in mouse caused by Escherichia coli vogel on oral administration by gavage. The data set is classed as functional. Conditions: read-out: PD50. Summed up: as §2
A short description of data set [10]: Solubility (at pH 7.4). Conditions: buffer. The format is physicochemical. Summed up: as §3
Data set [11] in a line: Solubility (at pH 4). The data set is classed as physicochemical. Conditions: buffer, read-out: S. In short, it runs like this:
as §3

In data set [12] the test system is Enterococcus faecalis. The experiment in a line: In vitro antibacterial activity against gram positive Enterococcus faecalis MGH-2. The format is functional.
Data set [13] has as its system Streptococcus pneumoniae. The experiment in a line: In vitro antibacterial activity against gram positive Streptococcus pneumoniae SV-1. The format is functional.
For data set [14], the system named is Escherichia coli. Description: In vitro antibacterial activity against gram negative Escherichia coli vogel. The format is functional.
The test system of data set [15] is Pseudomonas aeruginosa. Description: In vitro antibacterial activity against gram negative Pseudomonas aeruginosa. UI-18. The format is functional.
Data set [16] deals with Staphylococcus aureus. Description: In vitro antibacterial activity against gram positive Staphylococcus aureus H-228. The data set is classed as functional.
A short description of data set [17]: Solubility (in 0.1 N HCl). The following applies: read-out: S. The data set is classed as physicochemical. In short, it runs like this:
as §3

The test system of data set [18] is Mus musculus. Description: In vivo potency against acute systemic infection in mouse caused by Streptococcus pyogenes C-203 on subcutaneous injection. The format is functional. Conditions: sc, read-out: PD50. Summed up:
as §1

Data set [19] deals with Mus musculus. Description: In vivo potency against acute systemic infection in mouse caused by Streptococcus pneumoniae SV-1 on oral administration by gavage. The data set is classed as functional. Conditions: read-out: PD50. In short, it runs like this: as §2
Data set [20] relates to Mus musculus. The experiment in a line: In vivo potency against acute systemic infection in mouse caused by Streptococcus pneumoniae SV-1 on subcutaneous injection. Conditions: sc, read-out: PD50. The data set is classed as functional. Summed up:
as §1

In data set [21] the test system is Escherichia coli. Description: In vitro antibacterial activity against gram negative Escherichia coli Vogel. The data set is classed as functional.
Data set [22] relates to Mus musculus. The experiment in a line: In vivo potency against acute systemic infection in mouse caused by Pseudomonas aeruginosa. UI-18. on subcutaneous injection. The data set is classed as functional. The following applies: sc, read-out: PD50. Summed up:
as §1

For data set [23], the system named is Escherichia coli. Description: In vivo potency against acute systemic infection in mouse caused by Escherichia coli Vogel on oral administration by gavage. The format is functional. The following applies: read-out: PD50. In short, it runs like this: as §2
The test system of data set [24] is Pseudomonas aeruginosa. The experiment in a line: In vitro antibacterial activity against gram negative Pseudomonas aeruginosa UI-18. The data set is classed as functional.
The test system of data set [25] is Klebsiella pneumoniae. The experiment in a line: In vitro antibacterial activity against gram negative Klebsiella pneumoniae MGH-2. The data set is classed as functional.
Data set [26] deals with Mus musculus. Description: In vivo potency against acute systemic infection in mouse caused by Pseudomonas aeruginosa UI-18 on oral administration by gavage. Conditions: read-out: PD50. The data set is classed as functional. In short, it runs like this: as §2
Data set [27] concerns the target DNA gyrase (Escherichia coli) (UniProt P0AES6+P0AES4). The experiment in a line: In vitro concentration inhibiting DNA gyrase induced cleavage in Escherichia coli H560. The format is functional. Summed up: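 DNA gyrase test run as described in earlier work. The value is the drug concentration (µg/mL) needed to cause DNA cleavage.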
The subject of data set [28] is Escherichia coli. The experiment in a line: In vivo potency against acute systemic infection in mouse caused by Escherichia coli vogel on subcutaneous injection. The following applies: sc, read-out: PD50. The format is functional. Summed up:
as §1

Data set [29] has as its system DNA gyrase (Escherichia coli). Description: In vitro concentration inhibiting DNA gyrase induced cleavage in Escherichia coli H560.
Data set [30] concerns Mus musculus. The experiment in a line: In vivo potency against acute systemic infection in mouse caused by Escherichia coli Vogel on subcutaneous injection. The data set is classed as functional. The following applies: sc, read-out: PD50. Summed up: as §1
In data set [31] the test system is Mus musculus. The experiment in a line: In vivo potency against acute systemic infection in mouse caused by Escherichia coli Vogel on oral administration by gavage. The following applies: read-out: PD50. The format is functional. Summed up: as §2
Data set [32] deals with Streptococcus pneumoniae. Description: In vivo potency against acute systemic infection in mouse caused by Streptococcus pneumoniae SV-1 on subcutaneous injection. The data set is classed as functional. Conditions: sc, read-out: PD50. Summed up: as §1

In brackets after ≈: the same amount, converted by molar mass. Some results are limits rather than exact numbers.

By MIC is commonly meant the smallest concentration in the dilution series that meets the test's criterion for growth inhibition. Low values mean greater potency, high ones weaker potency. Consider `CC(C)[C@H](N)C(=O)NC1CCN(c2nc3c(cc2F)c(=O)c(C(=O)O)cn3C2CC2)C1.Cl.O` (stereo partly drawn), for which the MIC amounted to 1.6 µg/mL in data set [1]; 1.6 µg/mL in data set [3]; 0.4 µg/mL in [6]; 1.6 µg/mL in data set [7]; 0.4 µg/mL in [8]; 1.6 µg/mL in data set [12]. Also, the MIC came out at 1.6 µg/mL in data set [13], 0.4 µg/mL in data set [14], 3.1 µg/mL in data set [15] and 1.6 µg/mL in [16]. The ED50 in data set [2] is 0.6 mg/kg; in data set [4] it was 76 mg/kg; in data set [9] it was 3 mg/kg; in [18], 27 mg/kg. For the same molecule, the solubility in [5] is over 200000 µg/mL; in [10] (read-out: S) it was 80 µg/mL; in data set [11], over 200000 µg/mL; in [17] it was over 200000 µg/mL.
Turning to `Cl.NCCCC[C@H](N)C(=O)NC1CCN(c2nc3c(cc2F)c(=O)c(C(=O)O)cn3C2CC2)C1.O` (stereo partly drawn), the MIC in data set [1] is over 25 µg/mL; in [3] it was 25 µg/mL; in data set [6], 6.3 µg/mL; in [7], 25 µg/mL; in [8], 12.5 µg/mL; in data set [12] it was over 25 µg/mL. The MIC in data set [13] was over 25 µg/mL; in data set [15], over 25 µg/mL; in data set [16] it was 25 µg/mL; in [21], 12.5 µg/mL. The solubility in data set [5] was over 300000 µg/mL; in [10], 70 µg/mL; in data set [11] it was over 600000 µg/mL; in [17], over 200000 µg/mL. For the same molecule, the ED50 was found to be 71 mg/kg in [19] and 70 mg/kg in data set [20].
In the case of `C[C@@H]1CN(c2c(F)c(N)c3c(=O)c(C(=O)O)cn(C4CC4)c3c2F)C[C@H](C)N1` [SPARFLOXACIN], the MIC in [1] worked out at 0.1 µg/mL (≈ 0.255 µM); in [6], 0.025 µg/mL (≈ 0.0637 µM); in [7], 0.2 µg/mL (≈ 0.51 µM); in data set [8] it was 0.025 µg/mL (≈ 0.0637 µM); in data set [24] it was 0.8 µg/mL (≈ 2.04 µM); in data set [12], 0.1 µg/mL (≈ 0.255 µM). Further, the MIC came to 0.05 µg/mL (≈ 0.127 µM) in [13], 0.05 µg/mL (≈ 0.127 µM) in data set [25], 0.05 µg/mL (≈ 0.127 µM) in data set [16] and 0.025 µg/mL (≈ 0.0637 µM) in data set [21]. Further, the ED50 in data set [4] is 17 mg/kg; in data set [19], 14 mg/kg; in data set [22], 7 mg/kg; in [20] it was 13 mg/kg; in data set [23] it was 1 mg/kg; in data set [26] it was 14 mg/kg. For the same molecule, the ED50 in data set [28] came to 0.2 mg/kg; in data set [18], 17 mg/kg. The solubility in data set [5] was found to be 90 µg/mL (≈ 229 µM); in [10] (read-out: S) it was 10 µg/mL (≈ 25.5 µM); in data set [11] it was 30 µg/mL (≈ 76.5 µM); in data set [17], 400 µg/mL (≈ 1020 µM). For the same molecule, the Cleavage in data set [27] amounted to 2.5 µg/mL.
In the case of `Cl.N[C@H]1CCN(c2c(F)cc3c(=O)c(C(=O)O)cn(C4CC4)c3c2F)C1.O`, in data set [29], the Cleavage is 0.1 µg/mL. For the same molecule, the MIC in data set [1] was found to be 0.013 µg/mL; in [3], 0.003 µg/mL; in [6], 0.003 µg/mL; in [7], 0.006 µg/mL; in data set [8] it was 0.013 µg/mL; in [24], 0.025 µg/mL. Moreover, the MIC in data set [12] turned out to be 0.025 µg/mL; in [13] it was 0.013 µg/mL; in data set [16], 0.013 µg/mL; in data set [21] it was 0.006 µg/mL. For the same molecule, the ED50 came to 0.2 mg/kg in data set [30], 1 mg/kg in [31], 15 mg/kg in data set [19] and 7 mg/kg in data set [32]. Besides, in data set [5], the solubility is 17000 µg/mL.
